Screens as filed in PubChem BioAssay.
Myeloid diff 2: promotes myeloid progenitor differentiation | ER-HoxA9 myeloid progenitors, lysozyme-GFP differentiation, flow cytometry | calls only at 10 µM | 360,000 compounds, 1% hits;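 active means normalized GFP-positive differentiation at or above the plate's own cutoff, the solvent-only control mean plus 3 SD; inconclusive means no clear call, values can overlap the other calls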;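 further: cells exposed to compound for four days before flow analysis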
PP1 inh: PP1-alpha (human) inhibition in PP5 counter-screen. inhibition, % at 6.7 µM. AID 2235. 320,000 compounds, 0.9% hits. purified PP1alpha, OMFP fluorescence;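 active means inhibition above the mean inhibition of all tested compounds plus 3 SD, computed separately for each screening campaign, cut at about 15% in these data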
PP5 primary: PP5 (human) phosphatase inhibition. purified PP5c, OMFP substrate fluorescence. inhibition, % at 6.7 µM. 320,000 compounds, 0.18% hits. AID 1987;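 active means inhibition above the campaign's mean inhibition across all tested compounds plus 3 SD, cut at about 9.5% in these data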;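 further: 0% = DMSO only and 100% = 100 µM cantharidin control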
Target sequence (P53041 whole entry, looked up): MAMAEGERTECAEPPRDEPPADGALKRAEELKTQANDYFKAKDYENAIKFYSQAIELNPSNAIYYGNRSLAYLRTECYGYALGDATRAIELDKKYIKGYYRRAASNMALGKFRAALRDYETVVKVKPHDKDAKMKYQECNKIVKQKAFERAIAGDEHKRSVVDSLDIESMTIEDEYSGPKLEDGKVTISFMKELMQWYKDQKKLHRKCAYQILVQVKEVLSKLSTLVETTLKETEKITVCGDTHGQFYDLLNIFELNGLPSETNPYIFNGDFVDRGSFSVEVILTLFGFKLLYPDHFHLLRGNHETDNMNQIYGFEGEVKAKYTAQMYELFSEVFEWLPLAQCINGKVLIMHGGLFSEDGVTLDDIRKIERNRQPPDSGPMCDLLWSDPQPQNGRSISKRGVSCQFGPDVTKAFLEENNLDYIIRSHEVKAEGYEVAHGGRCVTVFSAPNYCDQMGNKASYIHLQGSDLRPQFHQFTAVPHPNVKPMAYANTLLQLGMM
CTSL1 counter: cathepsin L1 inhibition, PFM18AAP counter-screen; recombinant F. hepatica cathepsin L1, Z-Leu-Arg-MCA fluorescence; inhibition, % at 5.96 µM; 300,000 compounds, 0.49% hits; AID 1906;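 active means inhibition above the mean of all tested compounds plus 3 SD, set per screening campaign, cut at about 17% in these data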;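 further: 0% = plate median of test compound wells and 100% = 1 µM Z-Phe-Ala-diazomethylketone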
NadD block: NadD (S. aureus) enzyme inhibition. purified NadD enzyme, colorimetric absorbance read-out. inhibition, % at 20 µM. 360,000 compounds, 0.78% hits; in the data active means inhibition above about 26%
core dimer inh: blocks dimerization of HCV core protein. TR-FRET GST/Flag-core106 dimerization, 1536-well. inhibition, % at 5 µM. 300,000 compounds, 0.33% hits;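 active means inhibition above the mean of all tested compounds plus 3 SD, set per screening campaign, cut at about 45% in these data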
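System: GST-tagged and Flag-tagged HCV core protein residues 1-106 / Input: core106 proteins, GST 13.5 nM and Flag 17 nM / Buffer or medium: KF-containing HEPES buffer, pH 7.45, DTT, CHAPS, BSA / Probe or stimulus: Eu-anti-GST and XL665-anti-Flag labelled anti-tag antibodies / Schedule: 4 h, 22.5 °C incubation / Technique: TR-FRET 671 and 617 nm emission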
PP1 inh confirm: human PP1 phosphatase inhibition, confirmation; inhibition, % at 6.7 µM; shares compounds with PP1 inh; AID 2358; 1,900 compounds, 52% hits; purified PP1alpha, OMFP substrate fluorescence;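 active means mean PP1 inhibition above a set limit taken from the earlier primary screen, cut at about 15% in these data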
PP5 counter: PP5 phosphatase inhibition, counter-screen for PP1 inhibitors. shares compounds with PP1 inh. purified PP5c, OMFP fluorescence. inhibition, % at 6.7 µM. 1,900 compounds, 4% hits;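 active means mean PP5 inhibition over triplicate wells above about 9.5% taken from the earlier PP1 screen, limit read from the data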
* = called active by the depositor. Hits are enriched below; roughly 3.1% of the tested compounds scored in any of these assays.

`CCOc1ccc(-c2cc(N)n(S(=O)(=O)c3ccc(OC)cc3)n2)cc1` gave Myeloid diff 2 inactive, PP1 inh 0.7, PP5 primary 3.6, CTSL1 counter 1.6, NadD block -3.7 and core dimer inh 1.9.
Screening CCn1cc(C(=O)O)c(=O)c2cc(F)c(N3CCN(S(=O)(=O)c4ccc5c(c4)OCCO5)CC3)cc21 returned Myeloid diff 2 inactive, PP1 inh 6.5, PP5 primary 1.1, CTSL1 counter -6.4, NadD block 8.7 and core dimer inh 1.8.
COCCN1CCN(C(=O)c2cc(COc3cncc(Cl)c3)on2)CC1 was read as Myeloid diff 2 inactive and NadD block -4.1.
Screening Cc1cc(N2CCCC2)nc(-c2ccccc2O)n1 returned Myeloid diff 2 inactive, PP1 inh -8.7, PP5 primary 2.5, CTSL1 counter 7.8, NadD block -2.1 and core dimer inh 2.9.
CC(=O)Nc1ccc(NC(=O)CC(C)n2ccnc2)cc1 (stereo not given) was read as PP1 inh -1.6, PP5 primary -0.9, CTSL1 counter -0.3, NadD block -2.7 and core dimer inh -4.2.
Screening CCc1nc2ccc(C(=O)NCCCn3ccnc3)cn2c1N(C)Cc1cccs1 returned Myeloid diff 2 inactive and NadD block 1.5.
Screening CCOC(=O)N1CCC(c2cc(=O)n3[nH]c(C)c(-c4ccc(F)cc4)c3n2)CC1 returned Myeloid diff 2 inactive, PP1 inh 19.5*, PP5 primary 2.6, CTSL1 counter 2.8, NadD block 13.1, core dimer inh 0.1, PP1 inh confirm 13.0 and PP5 counter -1.2.
Screening Cc1cc(C)c(C(=O)OCc2csc(CC(=O)Nc3ccccc3C)n2)c(C)c1 returned Myeloid diff 2 inactive, PP1 inh 20.5*, PP5 primary 4.2, CTSL1 counter 0.3, NadD block -6.9, core dimer inh -0.1, PP1 inh confirm 0.9 and PP5 counter -0.1.
Screening CC(C)NC(=O)COc1coc(CN2CCN(C(=O)c3ccco3)CC2)cc1=O returned Myeloid diff 2 inactive, PP1 inh -0.4, PP5 primary -0.6, CTSL1 counter 3.9, NadD block 0.4 and core dimer inh -3.5.
For COc1ccc(/C=N/NC(=O)c2ccc(NC(C)=O)cc2)cc1COc1ccc(F)cc1F the results were Myeloid diff 2 inactive, PP1 inh 21.8*, PP5 primary 1.5, CTSL1 counter -11.0, NadD block 3.6, core dimer inh 14.3, PP1 inh confirm 12.1 and PP5 counter -2.0.
N#C/C(=C/c1ccc(-c2ccc(S(N)(=O)=O)cc2)o1)c1nc2ccccc2s1 was read as Myeloid diff 2 active, PP1 inh 19.6*, PP5 primary -1.6, CTSL1 counter 6.3, NadD block 25.0, core dimer inh 28.4, PP1 inh confirm 21.9* and PP5 counter -6.9.
Screening Cc1ccc(S(=O)(=O)n2ccc3c(OCCOCCNCc4ccc(F)cc4)cccc32)cc1 returned Myeloid diff 2 inactive, PP1 inh 18.4*, PP5 primary 2.7, CTSL1 counter -0.6, NadD block 0.0, core dimer inh -8.1, PP1 inh confirm -0.5 and PP5 counter 2.3.
Cn1cnnc1SCC(=O)Nc1ccc(OCc2ccccc2)cc1 was read as Myeloid diff 2 inactive, PP1 inh 24.3*, PP5 primary 1.3, CTSL1 counter -0.5, NadD block -6.0, core dimer inh -5.2, PP1 inh confirm 4.0 and PP5 counter -3.4.
Screening O=C(COc1ccc([N+](=O)[O-])cc1)Nc1nc(-c2ccccn2)cs1 returned Myeloid diff 2 inactive, PP1 inh 41.0*, PP5 primary 0.8, CTSL1 counter 2.8, NadD block 7.2, core dimer inh -9.4, PP1 inh confirm 37.0* and PP5 counter -0.3.
O=C(O)c1cn(-c2ccc(F)cc2)c2cc(Cl)c(F)cc2c1=O was read as PP1 inh 1.6, PP5 primary 0.4, CTSL1 counter -1.4, NadD block -4.2 and core dimer inh -2.0.
`O=c1[nH]c(C2CCN(S(=O)(=O)c3cccc(C(F)(F)F)c3)CC2)nc2c1nnn2Cc1cccc(F)c1` gave Myeloid diff 2 inactive, PP1 inh 14.1, PP5 primary 5.2, CTSL1 counter 4.0, NadD block 20.2 and core dimer inh 11.4.
`CC(C)N(C)c1ncnc2c1ncn2[C@H]1CN(Cc2ccc(-c3ccccc3)cc2)C[C@@H](CO)O1` gave Myeloid diff 2 inactive and NadD block -2.9.
`O=C(NCc1ccc2c(c1)OCO2)C12CN(Cc3ccccc3)CC1C(c1cccc([N+](=O)[O-])c1)=NO2` (stereo not given) gave Myeloid diff 2 inactive, PP1 inh 25.3*, PP5 primary 1.5, CTSL1 counter 5.6, NadD block 23.1, core dimer inh 31.4, PP1 inh confirm 11.9 and PP5 counter -2.2.
Cc1ccc(-c2cc(C(=O)Nc3ccc(S(=O)(=O)N4CC(C)OC(C)C4)cc3)[nH]n2)c(O)c1 (stereo not given) was read as Myeloid diff 2 inactive, PP1 inh 18.9*, PP5 primary 1.6, CTSL1 counter 0.5, NadD block 3.1, core dimer inh 2.8, PP1 inh confirm 16.1* and PP5 counter 0.7.
For O=C(Cc1ccccc1)N/N=C/c1ccccc1OCc1ccc(Cl)cc1 the results were Myeloid diff 2 inactive, PP1 inh 20.9*, PP5 primary 2.5, CTSL1 counter 1.0, NadD block 6.4, core dimer inh 10.7, PP1 inh confirm -0.8 and PP5 counter 1.8.
For NC1C2CN(c3nc4c(cc3F)c(=O)c(C(=O)O)cn4-c3ccc(F)cc3F)CC12 (stereo not given) the results were Myeloid diff 2 inactive, PP1 inh 19.9*, PP5 primary 1.1, CTSL1 counter -1.6, NadD block 5.2, core dimer inh -0.1, PP1 inh confirm 14.5 and PP5 counter -1.5.
For COc1ccc(S(=O)(=O)N(C)C[C@H]2Oc3ccc(NS(=O)(=O)c4ccccc4)cc3C(=O)N([C@H](C)CO)C[C@@H]2C)cc1 the results were Myeloid diff 2 inactive and NadD block -3.9.
Screening COc1ccc(/C=N/Nc2cc(N3CCOCC3)ncn2)c(OC)c1 returned Myeloid diff 2 inactive, PP1 inh -1.2, PP5 primary 1.5, CTSL1 counter 0.3, NadD block 3.3 and core dimer inh -3.5.
Screening CCCOc1ccc(-c2c(C(=O)N/N=C/c3cccnc3)nnn2-c2nonc2N)cc1 returned Myeloid diff 2 inactive, PP1 inh 27.4*, PP5 primary 2.4, CTSL1 counter 0.8, NadD block 4.8, core dimer inh 10.8, PP1 inh confirm 21.2* and PP5 counter -5.5.
Screening CCn1cc(C(=O)NCc2ccco2)c(=O)c2cc(F)c(N3CCN(C(=O)c4ccco4)CC3)cc21 returned Myeloid diff 2 inactive, PP1 inh 18.1*, PP5 primary 1.5, CTSL1 counter -1.5, NadD block 5.8, core dimer inh 55.9*, PP1 inh confirm 7.8 and PP5 counter -5.3.
